“Also recorded” adds a separate entry of the source. No end group written: not given here. *: point of attachment. pNA = O=[N+]([O-])c1ccc(N*)cc1; Cbz = O=C(OCc1ccccc1)*
Tests used:
PEP = settings: ref [9]; cited from earlier work
[1] = cited from earlier work; for side effects (in words): ref [18], [19]; for duration of action (in words): reference not given
[2] = test system: apPEP (WT and D622N crystals); test: Crystal soaking with zPP; format: binding, Aeromonus punctata
In short: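 Native full-length WT or D622N apPEP (E. coli-expressed, Ni-affinity purified, thrombin-cleaved, SEC) crystallized at 14 °C with 20 mM MES pH 6.5 and PEG. Crystals were cryoequilibrated 1–2 days at 4 °C, soaked overnight at 4 °C, then glutaraldehyde vapour cross-linked for 4 h at 4 °C. Data were collected at 100 K; structures solved by molecular replacement, with inhibitor placed from difference maps.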

DPP4 = settings: ref [64]; cited from earlier work
[3] = test system: apPEP (WT Aeromonus punctata PEP); test: apPEP enzyme kinetics with chromogenic/fluorescent substrate Z-Gly-Pro-pNA; format: biochemical
In short: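 Free pNA was read […] to give initial velocities. Km came from a Lineweaver-Burk plot over 31–500 μM substrate. kcat/Km was taken as Vo/SoEo at two or more substrate concentrations.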

bradykinin: cleaved by PEP (RPPGFSPFR; Bradykinin; UniProt P01042 381-389, looked up)
cleavage by PEP (in words) (PEP): Cleavage

N#C[C@@H]1CCCN1C(=O)CNC12CC3CC(CC(O)(C3)C1)C2 [Galvus]
side effects (in words) [1]: no significant negative side effects | duration of action (in words) [1]: act transiently

N[C@@H](CC(=O)N1CCn2c(nnc2C(F)(F)F)C1)Cc1cc(F)c(F)cc1F [Januvia]
side effects (in words) [1]: no significant negative side effects | duration of action (in words) [1]: act transiently

benzyloxy-carbonyl-prolyl-prolinal [zPP]
contact with catalytic Ser538 (in words) ([2]; D622N-zPP structure): makes van der Waals contact with the aldehyde group of the inhibitor | conformational change induced by inhibitor (in words) ([2]; preformed native crystals soaked with 10 mM zPP overnight at 4 °C): inducing a conformational change from opened (red) to closed (blue) states; also recorded: induces large scale interdomain closure

neuropeptide Y: involved in neurogenic inflammation and blood pressure regulation
cleavage efficiency by DPP4 relative to GLP1 (in words) (DPP4): even higher efficiency than GLP1

gastrin-releasing peptide 3–27: DPP4 substrate (LPAGGGTVLTKMYPRGNHWAVGHLM; ends and bridges not checked; UniProt P07492 26-50, looked up, fragment)
cleavage efficiency by DPP4 relative to GLP1 (in words) (DPP4): even higher efficiency than GLP1

stromal cell-derived factor 1α
cleavage efficiency by DPP4 relative to GLP1 (in words) (DPP4): even higher efficiency than GLP1

Cbz-Gly-Pro-pNA
kcat ([3]; 20 mM Tris-HCl (pH 8), 100 mM NaCl, 34 °C): 505 s⁻¹ | kcat/Km ([3]; from initial rates, kcat/Km = Vo/SoEo, substrate 16–62 μM, pH 8, 34 °C): 623 s⁻¹ mM⁻¹

IP10: DPP4 substrate
cleavage efficiency by DPP4 relative to GLP1 (in words) (DPP4): even higher efficiency than GLP1

angiotensin I-II
cleavage by PEP (in words) (PEP): Cleavage

B1: monocyte-derived chemokine: DPP4 substrate (protein, UniProt O00626 25-93, looked up)
C-C motif chemokine 22: GPYGANMEDSVCCRDYVRYRLPLRVVKHFYWTSDSCPRPGVVLLTFRDKEICADPRVPWVKMILNKLSQ
cleavage efficiency by DPP4 relative to GLP1 (in words) (DPP4): even higher efficiency than GLP1

B2: Mig: DPP4 substrate (protein, UniProt Q07325 23-125, looked up)
C-X-C motif chemokine 9: TPVVRKGRCSCISTNQGTIHLQSLKDLKQFAPSPSCEKIEIIATLKNGVQTCLNPDSADVKELIKKWEKQVSQKKKQKNGKKHQKKKVLKVRKSQRSRQKKTT
cleavage efficiency by DPP4 relative to GLP1 (in words) (DPP4): even higher efficiency than GLP1

B3: interferon-inducible T cell α: DPP4 substrate (protein, UniProt O14625 22-94, looked up)
C-X-C motif chemokine 11: FPMFKRGRCLCIGPGVKAVKVADIEKASIMYPSNNCDKIEVIITLKENKGQRCLNPKSKQARLIIKKVERKNF
cleavage efficiency by DPP4 relative to GLP1 (in words) (DPP4): even higher efficiency than GLP1

— publication PMC2898448 (The Journal of Biological Chemistry, 2010)
